Assay results taken from PMC3658176 (Cancer cell, 2013).
Where no end group is shown, it is not given here.

Assays:
[1] = molecular target: T1, H2-D^b (Mus musculus, UniProt P01899); assay: Cell-free competition MHC peptide binding assay, purified H2-D^b
T1 sequence (P01899 25-362): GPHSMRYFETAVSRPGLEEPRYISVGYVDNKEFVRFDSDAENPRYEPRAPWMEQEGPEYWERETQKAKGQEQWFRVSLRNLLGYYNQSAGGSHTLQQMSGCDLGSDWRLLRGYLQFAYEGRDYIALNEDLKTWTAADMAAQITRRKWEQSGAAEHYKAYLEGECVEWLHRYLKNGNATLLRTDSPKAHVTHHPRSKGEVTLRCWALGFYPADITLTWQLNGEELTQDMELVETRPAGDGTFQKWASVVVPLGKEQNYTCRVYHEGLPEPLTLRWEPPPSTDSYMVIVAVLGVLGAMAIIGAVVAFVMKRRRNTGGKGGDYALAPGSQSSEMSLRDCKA
T1 sequence (P01887 21-119 partner): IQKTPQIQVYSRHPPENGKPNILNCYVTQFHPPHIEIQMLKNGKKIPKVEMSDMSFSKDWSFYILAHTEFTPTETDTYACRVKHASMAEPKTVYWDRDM

[2] = molecular target: T2, H2-K^b (Mus musculus, UniProt P01901); assay: Cell-free competition MHC peptide binding assay, purified H2-K^b
T2 sequence (P01901 22-369): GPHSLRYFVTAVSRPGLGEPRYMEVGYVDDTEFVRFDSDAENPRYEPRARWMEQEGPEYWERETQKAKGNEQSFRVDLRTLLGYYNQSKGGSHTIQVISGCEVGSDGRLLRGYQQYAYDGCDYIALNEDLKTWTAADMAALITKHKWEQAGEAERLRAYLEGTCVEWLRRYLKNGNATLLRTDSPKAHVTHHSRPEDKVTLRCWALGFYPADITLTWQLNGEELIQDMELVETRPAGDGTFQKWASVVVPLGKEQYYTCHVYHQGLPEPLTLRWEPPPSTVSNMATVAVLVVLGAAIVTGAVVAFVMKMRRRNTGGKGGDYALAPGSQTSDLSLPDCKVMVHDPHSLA
T2 sequence (P01887 21-119 partner): T1 sequence (P01887 21-119 partner)

[3] = molecular target: HLA-A*0201 (Homo sapiens, UniProt P04439, D140Y/D185E/D98H/E176V/E277Q/G131W/G231S/I119V/I121R/I166T/I218V/L300P/L318F/N151K/N90K/P208A/P217A/Q86G/Q94H/R138H/R169H/T345S); assay: Cell-free competition MHC peptide binding assay, purified HLA-A*0201
Procedure, shortened: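 Purified MHC class I molecule incubated with a labelled probe peptide and graded concentrations of unlabelled test peptide. IC50 taken as the inhibitor peptide concentration that displaces half of the probe. Labelled probe concentration was below MHC concentration. Under these conditions, and where IC50 ≥ MHC concentration, IC50 approximates KD.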

| Compound | IC50 [1] | IC50 [2] | further results |
| --- | --- | --- | --- |
| EGPRNQDWL [EGP] | 454 nM | – | – |
| EGSRNQDWL [mgp100_25–33] | 23000 nM | – | – |
| CC[C@H](C)[C@H](NC(=O)[C@@H](NC(=O)[C@@H](N)CO)[C@@H](C)CC)C(=O)N[C@@H](CC(N)=O)C(=O)N[C@@H](Cc1ccccc1)C(=O)N[C@@H](CCC(=O)O)C(=O)N[C@@H](CCCCN)C(=O)N[C@@H](CC(C)C)C(=O)O [OVA257–264] | – | 0.9 nM | – |
| SIYRYYGL [SIY] | – | 1.1 nM | – |
| FMDGTMSQV [Tyr369–377] | – | – | IC50 [3]: 4.2 nM |
| KVPRNQDWL [hgp100_25–33] | 186 nM | – | – |
